The source of these data is ChEMBL document CHEMBL1828531, “Pyrazol-3-propanoic acid derivatives as novel inhibitors of leukotriene biosynthesis in human neutrophils” (Eur J Med Chem, 2011).

Experiment [1] addresses Prostaglandin G/H synthase 1 (Homo sapiens, UniProt P23219). The experiment is described as follows: Inhibition of COX1-mediated 12-HHT production in human platelet after 5 mins by HPLC analysis. An outline of the steps: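 Washed human platelets, 10^8/mL in PBS with 1 mM CaCl2, preincubated with compound 4 min at 4 °C then 1 min at 37 °C. 5 µM AA added for 5 min at 37 °C. Methanol/HCl stop, PGB1 added, 12-HHT by HPLC. Residual activity at 10 µM. IC50 by interpolation from 4–5 concentrations.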

Experiment [2] deals with T1, Prostaglandin G/H synthase 2 (Homo sapiens, UniProt P35354).
T1 sequence (P35354 whole entry): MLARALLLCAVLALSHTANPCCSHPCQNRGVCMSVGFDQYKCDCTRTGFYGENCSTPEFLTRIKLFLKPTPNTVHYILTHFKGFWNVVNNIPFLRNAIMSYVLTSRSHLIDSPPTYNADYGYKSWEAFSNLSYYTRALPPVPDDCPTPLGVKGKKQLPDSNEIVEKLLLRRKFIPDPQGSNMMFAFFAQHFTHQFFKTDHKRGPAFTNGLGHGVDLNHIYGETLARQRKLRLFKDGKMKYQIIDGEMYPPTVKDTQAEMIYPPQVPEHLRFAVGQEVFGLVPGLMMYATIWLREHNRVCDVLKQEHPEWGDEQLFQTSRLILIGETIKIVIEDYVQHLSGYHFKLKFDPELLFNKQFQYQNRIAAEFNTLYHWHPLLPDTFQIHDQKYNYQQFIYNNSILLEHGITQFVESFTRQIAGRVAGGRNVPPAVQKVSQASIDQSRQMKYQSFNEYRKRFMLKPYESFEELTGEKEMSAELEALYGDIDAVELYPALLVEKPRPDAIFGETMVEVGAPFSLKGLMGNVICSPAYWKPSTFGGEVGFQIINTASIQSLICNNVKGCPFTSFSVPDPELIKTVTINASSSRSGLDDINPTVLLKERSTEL
The experiment is described as follows: Inhibition of COX2-mediated 6-keto PGF1alpha production in IL1-beta stimulated human A549 cells after 10 mins by EIA. Format: cell-based. An outline of the steps: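 A549 cells stimulated with IL-1β (1 ng/ml) 72 h in DMEM with 2% FCS, trypsinized and washed. 10^6 cells/mL PBS with 1 mM CaCl2 preincubated with compound 10 min at 37 °C. 3 µM AA added for 15 min at 37 °C, stopped on ice. 6-keto PGF1α in supernatant measured by EIA.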

A further experiment relates to A549. The experiment can be described thus: Inhibition of mPGES1-mediated PGE2 production in IL1-beta stimulated human A549 cells assessed as residual activity at 10 uM after 15 mins. In kind it is cell-based. An outline of the steps:
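Microsomes from IL-1β (1 ng/ml, 72 h) stimulated A549 cells, diluted in 0.1 M potassium phosphate pH 7.4 with 2.5 mM glutathione. Compound or 1% DMSO added, 15 min at 4 °C. Started with 20 µM PGH2 (final), 1 min at 4 °C. Stopped with FeCl2/citric acid containing 11β-PGE2 internal standard. PGE2 by RP-C18 solid-phase extraction and peak integration.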

Experiment [3] concerns the target T2, Polyunsaturated fatty acid lipoxygenase ALOX15 (Homo sapiens) (UniProt P16050).
T2 sequence (whole entry): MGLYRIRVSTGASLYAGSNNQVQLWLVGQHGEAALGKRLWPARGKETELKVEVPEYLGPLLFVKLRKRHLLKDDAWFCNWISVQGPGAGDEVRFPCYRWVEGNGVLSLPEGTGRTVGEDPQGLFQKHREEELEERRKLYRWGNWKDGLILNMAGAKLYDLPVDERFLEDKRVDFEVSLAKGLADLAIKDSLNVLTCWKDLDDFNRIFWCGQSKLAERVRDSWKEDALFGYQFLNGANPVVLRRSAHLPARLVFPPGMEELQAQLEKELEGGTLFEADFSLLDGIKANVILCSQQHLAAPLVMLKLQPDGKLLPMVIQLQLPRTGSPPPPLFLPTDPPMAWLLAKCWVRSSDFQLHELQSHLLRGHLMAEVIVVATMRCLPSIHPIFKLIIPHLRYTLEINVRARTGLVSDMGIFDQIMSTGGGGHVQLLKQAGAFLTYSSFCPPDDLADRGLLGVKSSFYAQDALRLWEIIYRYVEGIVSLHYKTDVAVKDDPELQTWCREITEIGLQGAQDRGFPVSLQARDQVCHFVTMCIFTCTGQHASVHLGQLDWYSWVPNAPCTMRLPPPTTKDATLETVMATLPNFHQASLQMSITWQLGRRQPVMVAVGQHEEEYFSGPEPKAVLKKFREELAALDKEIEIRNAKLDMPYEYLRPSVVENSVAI
The experiment is described as follows: Inhibition of 15-Lipoxygenase-mediated 15-HETE in human neutrophil assessed as residual activity at 30 uM after 15 mins by HPLC analysis. An outline of the steps: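 Freshly isolated human blood neutrophils, 5 × 10^6/mL in PBS pH 7.4 with 1 mg/mL glucose and 1 mM CaCl2, preincubated with compound 15 min at RT. Stimulated with 2.5 µM A23187 plus 20 µM AA for 10 min at 37 °C. Stopped with methanol/HCl, PGB1 internal standard. 12-HETE or 15-HETE measured by HPLC. Residual activity tested at 30 µM.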

Chain of Prostaglandin G/H synthase 1 (P23219 whole entry): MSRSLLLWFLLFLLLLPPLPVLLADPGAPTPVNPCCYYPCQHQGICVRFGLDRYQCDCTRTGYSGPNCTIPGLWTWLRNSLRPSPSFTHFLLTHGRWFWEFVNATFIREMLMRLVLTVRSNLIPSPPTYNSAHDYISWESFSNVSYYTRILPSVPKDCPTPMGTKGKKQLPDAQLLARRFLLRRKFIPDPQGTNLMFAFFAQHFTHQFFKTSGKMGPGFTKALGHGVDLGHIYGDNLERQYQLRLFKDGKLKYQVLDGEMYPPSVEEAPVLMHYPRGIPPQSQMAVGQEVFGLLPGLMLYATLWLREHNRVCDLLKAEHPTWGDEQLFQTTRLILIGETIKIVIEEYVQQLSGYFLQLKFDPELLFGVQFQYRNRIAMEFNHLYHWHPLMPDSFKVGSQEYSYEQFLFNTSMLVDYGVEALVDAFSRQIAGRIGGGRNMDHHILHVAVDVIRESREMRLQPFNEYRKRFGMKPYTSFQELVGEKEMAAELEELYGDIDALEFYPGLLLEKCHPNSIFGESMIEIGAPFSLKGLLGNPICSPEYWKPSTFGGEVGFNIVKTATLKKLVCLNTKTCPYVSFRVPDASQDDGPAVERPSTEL

For the compound `CCOC(=O)C1CCN(C(=O)CCc2cc(-c3ccc(C(F)(F)F)cc3)n(-c3ccc(Cl)nn3)n2)CC1`, the IC50 in experiment [1] and in experiment [2] was greater than 10 µM in each case. Also, the Activity is 103% in the experiment on A549 and 71% in experiment [3].

Regarding `CC(C)(C)c1ccc(CN2CCN(C(=O)CCc3cc(-c4ccc(F)cc4)n(-c4ccc(Cl)nn4)n3)CC2)cc1`, the half-inhibitory concentration (IC50) in experiment [1] and in experiment [2] was greater than 10 µM in each case. Further, the figures for the Activity (in the experiment on A549; in experiment [3]) were 75.6% and 175%, respectively.

Consider `Cc1ccc(-c2cc(CCC(=O)N3CCN(Cc4ccc(C(C)(C)C)cc4)CC3)nn2-c2ccccc2)cc1`, for which the IC50 in experiment [1] was 2.5 µM; in experiment [2], greater than 10 µM. Also, the Activity with A549 was determined as 84.6%; in experiment [3], 261%.

Regarding `Cc1ccc(-c2cc(CCC(=O)Oc3ccc(C(C)C)cc3)nn2-c2ccc(Cl)nn2)cc1`, the IC50 in experiment [1] and in experiment [2] was greater than 10 µM in each case. The Activity in the experiment on A549 amounted to 91.4%.

`CCOC(=O)C1CCN(C(=O)CCc2cc(-c3ccc(C)cc3)n(-c3ccccc3)n2)CC1`: the IC50 in experiment [1] and in experiment [2] was greater than 10 µM throughout. For the same compound, the Activity was found to be 82.6% with A549 and 196% in experiment [3].

For the compound `CCOC(=O)C1CCN(C(=O)CCc2cc(-c3ccc(C)cc3)n(-c3ccc4ccccc4n3)n2)CC1`, the IC50 in experiment [1] is 0.9 µM; in experiment [2], greater than 10 µM. Further, the results for the Activity (in the experiment with A549; in experiment [3]) were 84% and 149%, respectively.

On to `Cc1ccc(-c2cc(CCC(=O)Oc3ccc(C(C)C)cc3)nn2-c2ccccc2)cc1`, for which the half-maximal inhibitory concentration (IC50) in experiment [1] is 0.3 µM; in experiment [2], greater than 10 µM. In addition, the Activity with A549 came to 108%; in experiment [3], 124%.

As for `Cc1ccc(-c2cc(CCC(=O)N3CCN(Cc4ccc(C(C)(C)C)cc4)CC3)nn2-c2ccc3ccccc3n2)cc1`, the IC50 is 0.041 µM in experiment [1] and greater than 10 µM in experiment [2]. The Activity with A549 is 75%; in experiment [3], 145%.

Consider `Cc1ccc(-c2cc(CCC(=O)Oc3ccc(C(C)C)cc3)nn2-c2ccc3ccccc3n2)cc1`, for which the 50% inhibitory concentration (IC50) in experiment [1] is 0.014 µM; in experiment [2], greater than 10 µM. Besides, the values for the Activity (with A549; in experiment [3]) were 88% and 92%, respectively.

The IC50 is the concentration that gives 50% inhibition. Low values mean inhibition by little substance, high ones a need for much substance.
